Here are results for 41 compounds from ChEMBL document CHEMBL1806495, “Phenylpropenamide derivatives: anti-hepatitis B virus activity of the Z isomer, SAR and the search for novel analogs” (Bioorg Med Chem Lett, 2011).

Each structure is given as a SMILES string. Active and inactive are the calls of the source. The calls are words filed in the database; no cut-off is given here.

The test system of series [1] is Hepatitis B virus. Kind of series: Antiviral activity against HBV infected in human HepAD38 cells assessed as inhibition of viral DNA synthesis after 3 days. It is filed as functional. The following applies: HePAD38, 72 h. An outline of the steps:
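Anti-HBV readout in the Hep AD38 cellular assay: the value is reported as EC90, the compound concentration that inhibits viral DNA synthesis by 90%.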

Series [2] is described as follows: Cytotoxicity against human HepAD38 cells. It is filed as cell-based. An outline of the steps: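 Viability of Hep AD38 cells measured within the same cellular assay. The value is reported as CC90, the drug concentration that reduces cell viability by 90%.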
For series [3], the system named is Hepatitis B virus. Kind of series: Antiviral activity against HBV infected in human HepAD38 cells assessed as inhibition of viral DNA synthesis up to 100 uM after 3 days. Format: functional, organism-based.

`COc1ccccc1/C(Cl)=C(/NC(=O)c1ccc([N+](=O)[O-])cc1)C(=O)N1CCCCC1`: the EC90 (usually the concentration needed for an effect of 90%) in series [1] came to 0.56 µM. In series [2], this compound displayed a CC90 greater than 10 µM.
For `COc1ccccc1C1=C(C(=O)N2CCCCC2)N(C(=O)c2ccccc2)CC1` the same measures were greater than 10 µM and greater than 10 µM.
For `COc1cc([N+](=O)[O-])ccc1C(=O)N/C(C(=O)N1CCCCC1)=C(\Cl)c1ccccc1` the same measures were greater than 10 µM and greater than 10 µM.
For `CC1CCCN(C(=O)/C(NC(=O)c2ccccc2)=C(/Cl)c2ccccc2)C1` (stereo unspecified) the same measures were 6.43 µM and greater than 10 µM.
For `O=C(N/C(C(=O)N1CCCCC1)=C(\Cl)c1ccccc1)c1ccc(Br)cc1`, the EC90 in series [1] is 6.04 µM. The compound also returned a CC90 in series [2] greater than 10 µM.
In the case of `O=C(c1c(-c2ccccc2)ccn1C(=O)c1ccc(Br)cc1)N1CCCCC1`, the EC90 in series [1] is greater than 10 µM. The CC90 in series [2] was greater than 10 µM.
For `Cc1ccccc1/C(Cl)=C(/NC(=O)c1ccccc1)C(=O)N1CCCCC1`, the EC90 in series [1] was 1.8 µM. Besides, the CC90 in series [2] is greater than 10 µM.
For `O=C(N/C(C(=O)N1CCCCC1)=C(\Cl)c1ccccc1)c1ccc([N+](=O)[O-])cc1Br` the same measures were 4.06 µM and greater than 10 µM.
For `COc1ccccc1/C(Cl)=C(/NC(=O)c1ccc([N+](=O)[O-])cc1)C(=O)N1CCCC1` the same measures were 1.69 µM and greater than 10 µM.
For `CN1CCN(C(=O)/C(NC(=O)c2ccccc2)=C(/Cl)c2ccccc2)CC1` the same measures were greater than 10 µM and greater than 10 µM.
On to `C/C(=C(/NC(=O)c1ccc(Cl)cc1)C(=O)N1CCCCC1)c1ccccc1`, for which, in series [1], the EC90 amounted to 1.92 µM. Further, the CC90 in series [2] is greater than 10 µM.
For `C/C(=C(/NC(=O)c1ccc(Br)cc1)C(=O)N1CCCCC1)c1ccccc1` the same measures were 3.92 µM and greater than 10 µM.
For `Cc1ccc(/C(Cl)=C(/NC(=O)c2ccccc2)C(=O)N2CCCCC2)cc1` the same measures were greater than 10 µM and greater than 10 µM.
For `O=C(N/C(C(=O)N1CCOCC1)=C(\Cl)c1ccccc1)c1ccccc1` the same measures were greater than 10 µM and greater than 10 µM.
`O=C(N/C(C(=O)N1CCCCC1)=C(\Cl)c1cccc2c1OCO2)c1ccc([N+](=O)[O-])cc1`: in series [1], the EC90 came out at 4.66 µM. In series [2], this compound came in with a CC90 greater than 10 µM.
For `O=C(N/C(C(=O)N1CCCCC1)=C(\Br)c1cccc2c1OCO2)c1ccc([N+](=O)[O-])cc1` the same measures were 1.25 µM and greater than 10 µM.
For `COc1ccccc1/C(Br)=C(/NC(=O)c1ccccc1)C(=O)N1CCOCC1` the same measures were 2.78 µM and greater than 10 µM.
For `O=C(C1C(c2ccccc2)CCN1C(=O)c1ccccc1)N1CCCCC1` (stereo unspecified) the same measures were greater than 10 µM and greater than 10 µM.
For the compound `O=C(C1=C(c2ccccc2)CCN1C(=O)c1ccccc1)N1CCCCC1`, the concentration for an effect of 90% (EC90) in series [1] is greater than 10 µM. This compound returned a CC90 in series [2] greater than 10 µM.
Turning to `O=C(N/C(C(=O)N1CCCCC1)=C(/Cl)c1ccccc1)c1ccccc1`, the inhibition result in series [3] was “inactive”.
Regarding `O=C(N/C(C(=O)N1CCCCC1)=C(\Cl)c1ccccc1)c1ccc(Cl)cc1`, the EC90 in series [1] was determined as 1.25 µM. The compound also yielded a CC90 in series [2] greater than 10 µM.
For `O=C(N/C(C(=O)N1CCCCC1)=C(\Cl)c1ccccc1)c1ccccc1` the same measures were 5.51 µM and greater than 10 µM.
For `O=C(N/C(C(=O)N1CCCCC1)=C(\Cl)c1cccc2c1OCO2)c1ccccc1` the same measures were 9.9 µM and greater than 10 µM.
Take `O=C(N/C(C(=O)N1CCCCC1)=C(\Br)c1ccccc1)c1ccccc1`: the EC90 in series [1] was 5.9 µM. In series [2], this compound showed a CC90 greater than 10 µM.
For `O=C(N/C(C(=O)N1CCCCC1)=C(\Cl)c1ccccc1)c1ccc(F)cc1` the same measures were 2.17 µM and greater than 10 µM.
Turning to `O=C(c1c(-c2ccccc2)ccn1C(=O)c1ccccc1)N1CCCCC1`, in series [1], the EC90 is greater than 10 µM. The compound also returned a CC90 in series [2] greater than 10 µM.
For `O=C(N/C(C(=O)N1CCCCC1)=C(\Cl)c1ccccc1)c1ccc([N+](=O)[O-])cc1`, the EC90 in series [1] came out at 1.67 µM. The compound also had a CC90 in series [2] greater than 10 µM.
For `O=C(N/C(C(=O)N1CCCCC1)=C(\Cl)c1ccc(Cl)cc1)c1ccccc1` the same measures were greater than 10 µM and greater than 10 µM.
Regarding `COc1ccccc1/C(Cl)=C(/NC(=O)c1ccccc1)C(=O)N1CCOCC1`, the EC90 in series [1] came out at 4.72 µM. In series [2], the CC90 was greater than 10 µM.
For `O=C(N/C(C(=O)N1CCCCC1)=C(\Cl)c1ccccc1F)c1ccccc1` the same measures were 1.81 µM and greater than 10 µM.
On to `O=C(N/C(C(=O)N1CCCC(F)(F)C1)=C(\Cl)c1ccccc1)c1ccccc1`, for which the EC90 in series [1] was greater than 10 µM. In series [2], the CC90 is greater than 10 µM.
`CS(=O)(=O)c1ccc(C(=O)N/C(C(=O)N2CCCCC2)=C(\Cl)c2ccccc2)cc1`: the EC90 in series [1] was greater than 10 µM. Also, the CC90 in series [2] is greater than 10 µM.
As for `O=C(C1C(c2ccccc2)CCN1C(=O)c1ccc(Br)cc1)N1CCCCC1` (stereo unspecified), the EC90 in series [1] is greater than 10 µM. The CC90 in series [2] is greater than 10 µM.
Consider `O=C(C1=C(c2ccccc2)CCN1C(=O)c1ccc(Br)cc1)N1CCCCC1`, for which the EC90 in series [1] is greater than 10 µM. The compound also displayed a CC90 in series [2] greater than 10 µM.
For `Cc1ccc(C(=O)N/C(C(=O)N2CCCCC2)=C(\Cl)c2ccccc2)cc1`, the EC90 in series [1] stood at 2.9 µM. Further, the CC90 in series [2] is greater than 10 µM.
For `COc1ccccc1/C(Cl)=C(/NC(=O)c1ccccc1)C(=O)N1CCCCC1` the same measures were 1.71 µM and greater than 10 µM.
For `COc1ccccc1/C(Br)=C(/NC(=O)c1ccc([N+](=O)[O-])cc1)C(=O)N1CCCC1` the same measures were 0.39 µM and greater than 10 µM.
For `O=C(N/C(C(=O)N1CCCCC1)=C(\Cl)c1ccccc1)c1ccc([N+](=O)[O-])cc1C(F)(F)F` the same measures were greater than 10 µM and greater than 10 µM.
As for `O=C(N/C(C(=O)N1CCCCC1)=C(\Cl)c1ccccc1)c1ccc([N+](=O)[O-])cc1[N+](=O)[O-]`, in series [1], the EC90 is greater than 10 µM. Besides, the CC90 in series [2] is greater than 10 µM.
As to `O=C(N/C(C(=O)N1CCCCC1)=C(\Br)c1ccccc1)c1ccc(Cl)cc1`, the EC90 in series [1] was found to be 0.91 µM. This compound came in with a CC90 in series [2] greater than 10 µM.
For `COc1ccc(C(=O)N/C(C(=O)N2CCCCC2)=C(\Cl)c2ccccc2)cc1` the same measures were greater than 10 µM and greater than 10 µM.
